Test results from ChEMBL document CHEMBL1687892, “Potent agonists of the protease activated receptor 2 (PAR2)” (J Med Chem, 2011).
Calls of active or inactive are those of the source. The rule behind the calls is not given here.

Assays:
Assay type in all cases: functional, cell-based
[1] = molecular target: Proteinase-activated receptor 2 (Homo sapiens) (UniProt P55085); test: Agonist activity at PAR2 in human 16HBE14o cells assessed as activated cells at 100 uM by intracellular calcium mobilization fura-2-AM assay
Sequence of Proteinase-activated receptor 2 (Homo sapiens) (P55085 whole entry): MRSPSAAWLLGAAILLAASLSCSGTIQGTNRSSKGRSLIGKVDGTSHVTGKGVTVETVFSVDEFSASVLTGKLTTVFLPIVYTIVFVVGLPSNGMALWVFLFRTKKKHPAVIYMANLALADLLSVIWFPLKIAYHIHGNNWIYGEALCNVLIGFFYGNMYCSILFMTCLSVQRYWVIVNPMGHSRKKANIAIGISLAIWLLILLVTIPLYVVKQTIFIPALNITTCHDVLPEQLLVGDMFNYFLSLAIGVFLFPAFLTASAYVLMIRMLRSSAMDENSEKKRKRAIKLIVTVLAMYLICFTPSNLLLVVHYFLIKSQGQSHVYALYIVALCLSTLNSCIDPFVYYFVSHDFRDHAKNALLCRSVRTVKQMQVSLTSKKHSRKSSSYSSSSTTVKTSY
Method in brief: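 16HBE14o- cells were grown 5–7 days on matrix-coated coverslips, loaded with fura-2, and imaged by digital microscopy over 3 min (80–100 cells). A cell counted as activated if [Ca2+]i rose to ≥200 nM from a resting 50–75 nM, scored as % of cells. Doses ran from 100 μM down to 250 nM. EC50 came from % responding. Mean ± SEM, N ≥ 2 at 100 μM, N ≥ 4 otherwise.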

[2] = molecular target: Proteinase-activated receptor 2 (Homo sapiens) (UniProt P55085); test: Agonist activity at PAR2 in human 16HBE14o cells assessed as activated cells at […] by intracellular calcium mobilization fura-2-AM assay
[3] = molecular target: Proteinase-activated receptor 2 (Homo sapiens) (UniProt P55085); test: Agonist activity at human PAR2 expressed in human HeLa cells assessed as increase in intracellular calcium levels at 5 uM by fura-2-AM dye based digital imaging microscopy
[4] = molecular target: Proteinase-activated receptor 2 (Homo sapiens) (UniProt P55085); test: Agonist activity at human PAR2 expressed in rat kNRK cells assessed as increase in intracellular calcium levels at 5 uM by fura-2-AM dye based digital imaging microscopy
Method in brief: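 Cells transfected with human PAR2 (HeLa-PAR2 or kNRK-PAR2) were compared with low-expressing or plasmid-control cells of the same line. Cells were grown on matrix-coated coverslips and loaded with fura-2. 5 μM agonist was added, and mean [Ca2+]i of all cells in the field (~90) was imaged every 0.6 s, ± SEM.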

[5] = molecular target: Proteinase-activated receptor 2 (Homo sapiens) (UniProt P55085); test: Agonist activity at PAR2 in human 16HBE14o cells assessed as increase in intracellular calcium levels at […] by in vitro physiological response assay

SMILES	Activity [1]	Activity [2]	Activity [3]	Activity [4]	Activity [5]
CC[C@H](C)[C@H](NC(=O)[C@H](CC(C)C)NC(=O)c1cnccn1)C(=O)NCC(=O)N[C@@H](CCCNC(=N)N)C(=O)N[C@@H](CC(C)C)C(N)=O	Active	inactive	–	–	–
CC[C@H](C)[C@H](NC(=O)[C@H](CC(C)C)NC(=O)c1ccc(N)nc1)C(=O)NCC(=O)N[C@@H](CCCNC(=N)N)C(=O)N[C@@H](CC(C)C)C(N)=O	–	–	Active	Active	–
CC[C@H](C)[C@H](NC(=O)[C@H](CC(C)C)NC(=O)c1cccnc1N)C(=O)NCC(=O)N[C@@H](CCCNC(=N)N)C(=O)N[C@@H](CC(C)C)C(N)=O	Active	inactive	–	–	inactive
CC[C@H](C)[C@H](NC(=O)[C@H](CC(C)C)NC(=O)CCN1CCCCC1)C(=O)NCC(=O)N[C@@H](CCCNC(=N)N)C(=O)N[C@@H](CC(C)C)C(N)=O	0%	–	–	–	–
CC[C@H](C)[C@H](NC(=O)[C@H](CC(C)C)NC(=O)c1csc(N)n1)C(=O)NCC(=O)N[C@@H](CCCNC(=N)N)C(=O)N[C@@H](CC(C)C)C(N)=O	–	–	Active	Active	–
CC[C@H](C)[C@H](NC(=O)[C@H](CC(C)C)NC(=O)COCC(=O)O)C(=O)NCC(=O)N[C@@H](CCCNC(=N)N)C(=O)N[C@@H](CC(C)C)C(N)=O	0%	–	–	–	–
CC[C@H](C)[C@H](NC(=O)[C@H](CC(C)C)NC(=O)c1cccc2[nH]ccc12)C(=O)NCC(=O)N[C@@H](CCCNC(=N)N)C(=O)N[C@@H](CC(C)C)C(N)=O	0%	–	–	–	–
CC[C@H](C)[C@H](NC(=O)[C@H](CC(C)C)NC(=O)c1ccnc(N)c1)C(=O)NCC(=O)N[C@@H](CCCNC(=N)N)C(=O)N[C@@H](CC(C)C)C(N)=O	Active	inactive	–	–	inactive
CC[C@H](C)[C@H](NC(=O)[C@H](CC(C)C)NC(=O)c1ccc(S(N)(=O)=O)cc1)C(=O)NCC(=O)N[C@@H](CCCNC(=N)N)C(=O)N[C@@H](CC(C)C)C(N)=O	Active	inactive	–	–	–
CC[C@H](C)[C@H](NC(=O)[C@H](CC(C)C)NC(=O)CC#N)C(=O)NCC(=O)N[C@@H](CCCNC(=N)N)C(=O)N[C@@H](CC(C)C)C(N)=O	Active	inactive	–	–	–
CC[C@H](C)[C@H](NC(=O)[C@H](CC(C)C)NC(=O)c1cccnc1O)C(=O)NCC(=O)N[C@@H](CCCNC(=N)N)C(=O)N[C@@H](CC(C)C)C(N)=O	0%	–	–	–	–
CC[C@H](C)[C@H](NC(=O)[C@H](CC(C)C)NC(=O)Cc1c[nH]c2ccccc12)C(=O)NCC(=O)N[C@@H](CCCNC(=N)N)C(=O)N[C@@H](CC(C)C)C(N)=O	0%	–	–	–	–
CC[C@H](C)[C@H](NC(=O)[C@H](CC(C)C)NC(=O)c1nc(N)n[nH]1)C(=O)NCC(=O)N[C@@H](CCCNC(=N)N)C(=O)N[C@@H](CC(C)C)C(N)=O	Active	inactive	–	–	inactive
